Data on four molecules can be found in publication PMC3866046 (Biochemical pharmacology, 2013).

For one series, the target named is T1, hENT4 (Homo sapiens, UniProt Q7RTT9).
T1 sequence (Q7RTT9 1-530): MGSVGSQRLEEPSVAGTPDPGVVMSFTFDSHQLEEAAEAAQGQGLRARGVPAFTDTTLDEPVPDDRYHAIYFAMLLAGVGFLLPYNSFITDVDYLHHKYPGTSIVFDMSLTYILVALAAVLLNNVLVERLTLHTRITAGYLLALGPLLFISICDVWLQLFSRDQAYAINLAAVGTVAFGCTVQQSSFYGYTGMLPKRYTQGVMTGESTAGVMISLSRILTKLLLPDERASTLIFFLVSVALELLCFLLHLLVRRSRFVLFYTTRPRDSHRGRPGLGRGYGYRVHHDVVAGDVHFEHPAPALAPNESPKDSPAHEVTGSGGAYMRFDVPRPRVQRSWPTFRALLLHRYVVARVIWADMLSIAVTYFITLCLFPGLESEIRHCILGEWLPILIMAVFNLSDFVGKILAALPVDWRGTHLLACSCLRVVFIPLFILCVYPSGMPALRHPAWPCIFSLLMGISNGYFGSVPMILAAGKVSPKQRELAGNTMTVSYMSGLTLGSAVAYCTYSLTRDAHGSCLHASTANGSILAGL
Briefly: Inhibition of [3H]adenosine uptake in PK15/hENT4 cells at pH 6.0. It counts as cell-based. The method in brief:
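PK15NTD porcine kidney cells stably expressing FLAG-tagged hENT4 (cDNA cloned from HUVECs, G418-selected). Cells preincubated 15 min with graded test compound concentrations in transport buffer at pH 6.0, then given 0.2 μM [3H]adenosine for 2 min. Stopped by aspiration and three ice-cold PBS washes, lysed in 5% Triton X-100, scintillation counted. Triplicates; IC50 by nonlinear fitting.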

In the next series the test system is PK15-hENT4 cells. The experiment in a line: MTT assay for cell viability. It counts as cell-based, porcine. To be noted: 10 μM, 24 hours, compared with camptothecin. A digest of the protocol:
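PK15NTD (nucleoside-transporter-deficient) cells stably expressing recombinant hENT4 were trypsinised and seeded at 5 × 10^3 cells/well in MEM. […] MTT (5 mg/ml stock in PBS) was added for 4 h at 37 °C. Formazan was dissolved in 0.04 N HCl/isopropanol for 3 h at room temperature, and absorbance was read at 570 nm.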

Series [1] has as its target T2, hENT2 (Homo sapiens, UniProt Q14542).
T2 sequence (Q14542 1-456): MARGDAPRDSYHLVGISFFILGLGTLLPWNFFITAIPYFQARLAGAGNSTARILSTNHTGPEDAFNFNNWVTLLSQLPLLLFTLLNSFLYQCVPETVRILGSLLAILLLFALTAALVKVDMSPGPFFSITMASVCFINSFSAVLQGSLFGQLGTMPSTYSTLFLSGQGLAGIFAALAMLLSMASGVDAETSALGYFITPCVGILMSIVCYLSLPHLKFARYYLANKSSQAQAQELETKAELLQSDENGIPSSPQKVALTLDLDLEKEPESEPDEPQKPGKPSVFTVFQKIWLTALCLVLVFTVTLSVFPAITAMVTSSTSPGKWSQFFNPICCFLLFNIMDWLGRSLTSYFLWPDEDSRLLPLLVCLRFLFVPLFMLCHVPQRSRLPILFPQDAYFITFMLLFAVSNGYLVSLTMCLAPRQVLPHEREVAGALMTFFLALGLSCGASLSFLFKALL
Briefly: Inhibition of [3H]uridine uptake in PK15/hENT2 cells. It counts as cell-based. A digest of the protocol: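 PK15 cells stably expressing hENT2, in sodium-free choline chloride buffer at pH 7.4. Test compound was added for 15 min, either at graded concentrations or at 10 μM for screening; 0.2 μM [3H]uridine was then taken up for 2 min. Stopped with ice-cold PBS washes, lysed in Triton X-100, scintillation counted. Triplicates; screening uptake given as % of compound-free uptake; IC50 by nonlinear fit.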

Series [2] concerns the target T2, hENT2. To be noted: read-out: hENT2 IC50; cited from earlier work.
The next series has as its system human ENT4. To be noted: read-out: apparent Km of adenosine transport; pH 5.5; cited from earlier work.
The next series concerns mouse ENT4. To be noted: read-out: apparent Km of adenosine transport; pH 5.5; cited from earlier work.

Read-outs that look alike come from different tables or passages of the source.

On to `CC(C)CN(CC(C)C)c1nc(NCCO)nc2c(N(CC(C)C)CC(C)C)nc(NCCO)nc12` [Compound 30, 2,6-diethanolamino-4,8-di-(diisobutylamino)-pyrimido[5,4-d]pyrimidine], for which, at hENT4, the “selectivity for hENT4 relative to ENT1” value is listed as “about 80 fold” and the “selectivity for hENT4 relative to ENT2” value was about 20 fold. In the series on PK15-hENT4 cells, the “cytotoxicity / cell viability (in words)” value is reported as “no cytotoxicity”. In addition, in the series with PK15-hENT4 cells (listed as compound 30), the “cytotoxicity / cell viability (in words)” value is “significantly non-cytotoxic”.
Regarding `O=[N+]([O-])c1ccc(CSc2ncnc3c2ncn3[C@@H]2O[C@H](CO)[C@@H](O)[C@H]2O)cc1` [NBMPR, nitrobenzylmercaptopurine ribonucleoside, reference compound], the results for the IC50 on hENT2 [1], on hENT4 and at hENT2 [2] were 1350 nM, 2330 nM and 2800 nM, respectively.
Regarding `OCCN(CCO)c1nc(N2CCCCCCC2)c2nc(N(CCO)CCO)nc(N3CCCCCCC3)c2n1` [Compound 13, 2,6-bis(diethanolamino)-4,8-diheptamethyleneimino-pyrimido[5,4d]pyrimidine], the “activity against hENT2 (in words)” value at hENT2 [1] is reported as “active”.
As to `Nc1ncnc2c1ncn2[C@@H]1O[C@H](CO)[C@@H](O)[C@H]1O` [adenosine], the Km (usually the substrate concentration at which the rate is half of its maximum) with human ENT4 is 780 µM; in the series with mouse ENT4, 130 µM.
